According to ChEMBL document CHEMBL4842317, “Discovery of novel 3-hydroxyandrosta-5,7-Diene-17-Carboxylic acid derivatives as anti-inflammatory bowel diseases (IBD) agents” (Eur J Med Chem, 2021):
Active and inactive are the calls of the source. The calls are words filed in the database; no cut-off is given here.

Tests used:
[1] = test system: RAW264.7; assay: Antiinflammatory activity against mouse RAW264.7 cells assessed as decrease in LPS-induced NF-kappB mRNA expression in presence of LPS by qRT-PCR analysis; assay type: functional, cell-based; settings: dose 0.31-20 µM
Outline: (§1)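 RAW 264.7 cells are grown 12 h in six-well plates, then exposed to LPS (100 ng/ml) plus compound for 8 h. Reverse transcription is followed by SYBR Green qPCR with GAPDH as internal control. Relative expression is calculated by 2^-ΔΔCT versus the untreated control. Mean + SD from three independent experiments.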

[2] = test system: RAW264.7; assay: Inhibition of PI3K/Akt signaling in mouse RAW264.7 cells assessed as inhibition of LPS-induced NFkappB p-p65 accumulation in presence of LPS by western blot analysis; assay type: cell-based; settings: dose 0.31-20 µM
Outline: (§2)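 Lysates of LPS-stimulated RAW 264.7 cells (20–30 μg protein) are run on 10% SDS-PAGE, blotted, blocked with 5% milk, probed overnight at 4 °C (1:5,000), then detected with HRP secondary and ECL. Actin, GAPDH or H3 (nuclear fraction) serve as loading controls, with densitometry ratios. Blots are representative of three independent experiments; mean + SD (n = 3).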

[3] = test system: RAW264.7; assay: Inhibition of PI3K/Akt signaling in mouse RAW264.7 cells assessed as inhibition of LPS-induced Akt phosphorylation by measuring increase in Akt level at 1.25 uM in presence of LPS by western blot analysis; assay type: cell-based; outline: as §2
[4] = test system: Mus musculus; assay: Antiinflammatory activity against DSS-induced colitis C57BL/6 mouse assessed as decrease in p-IkB alpha level in colon at 25 mg/kg, ip administered for 7 days by western blot analysis; assay type: functional, organism-based; settings: time 7.0 day
Outline: (§3)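 Male C57BL/6 mice, 6 weeks old, 5 per group, given 3.5% DSS solution plus daily intraperitoneal drug (100 μL, in saline/castor oil/ethanol/DMSO 70:10:15:5) for 7 days. Colons collected after sacrifice. IL-1β is normalised per milligram of colonic protein. p-IκB-α and p-p65 in colonic protein are measured by Western blot. Bars give mean + SD.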

[5] = test system: RAW264.7; assay: Antiinflammatory activity against mouse RAW264.7 cells assessed as inhibition of LPS-induced IL-6 production measured after 24 hrs in presence of LPS by ELISA; assay type: functional, cell-based; settings: dose 0.31-20 µM
Outline: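 RAW 264.7 cells are seeded at 2 × 10^5 per well, grown 12 h, and given 100 ng/mL LPS with compound at 0.31 to 20 μM for 24 h. Supernatant IL-1β and IL-6 are quantified by ELISA. Mean + SD, n = 3.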

[6] = test system: RAW264.7; assay: Cytotoxicity against mouse RAW264.7 cells assessed as reduction in cell viability at 3 to 100 uM incubated for 24 hrs in presence of LPS by MTT assay; assay type: cell-based; settings: raw264.7, 24 h, dose 3-100 µM
Outline: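 RAW 264.7 cells are seeded at 1.0 × 10^4 per well and incubated overnight. Compounds are added at concentrations from 100 μM downward, with or without LPS (100 ng/mL), for 24 h. MTT (0.5 mg/mL) is added for 4 h and the formazan is dissolved in DMSO for the read-out.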

[7] = test system: RAW264.7; assay: Antiinflammatory activity against mouse RAW264.7 cells assessed as inhibition of LPS-induced iNOS mRNA expression at 20 uM incubated for 8 hrs in presence of LPS by qRT-PCR analysis; assay type: functional, cell-based; outline: as §1
[8] = test system: RAW264.7; assay: Antiinflammatory activity against mouse RAW264.7 cells assessed as inhibition of LPS-induced NO production measured after 24 hrs by Griess assay; assay type: functional, cell-based; settings: RAW264.7, 24 h
Outline: (§4)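 RAW 264.7 cells (1 × 10^5 cells/mL) are cultured 24 h, stimulated with LPS (100 ng/mL final), and treated with compounds from 100 μM downward for 24 h in DMEM with 10% FBS. Medium nitrite is measured by Griess reaction (sulfanilamide, naphthylethylenediamine, phosphoric acid, 10 min, room temperature, dark). Mean + SD from three independent experiments.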

[9] = test system: RAW264.7; assay: Antiinflammatory activity against mouse RAW264.7 cells assessed as decrease in LPS-induced IL-6 mRNA expression at 20 uM in presence of LPS by qRT-PCR analysis; assay type: functional, cell-based; outline: as §1
[10] = test system: Mus musculus; assay: Antiinflammatory activity against DSS-induced colitis C57BL/6 mouse assessed as decrease in IL-1beta level in colon at 25 mg/kg, ip administered for 7 days; assay type: functional, organism-based; settings: time 7.0 day; outline: as §3
[11] = test system: Mus musculus; assay: Antiinflammatory activity against DSS-induced colitis C57BL/6 mouse model assessed as attenuation of colon length shortening at 50 mg/kg, ip administered for 7 days; assay type: functional, organism-based; settings: time 7.0 day
Outline: (§5)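 Male C57BL/6 mice, 6 weeks old, 5 per group, given 3.5% DSS in drinking solution with intraperitoneal drug in saline/castor oil/ethanol/DMSO (70:10:15:5) daily for 7 days. Colons are photographed after sacrifice by cervical dislocation for gross assessment.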

[12] = test system: RAW264.7; assay: Antiinflammatory activity against mouse RAW264.7 cells assessed as inhibition of LPS-induced NO production at 20 uM after 24 hrs by Griess assay; assay type: functional; outline: as §4
[13] = test system: Mus musculus; assay: Antiinflammatory activity against DSS-induced colitis C57BL/6 mouse assessed as decrease in p-p65 level in colon at 50 mg/kg, ip administered for 7 days by western blot analysis; assay type: functional, organism-based; settings: time 7.0 day; outline: as §3
[14] = test system: Mus musculus; assay: Antiinflammatory activity against DSS-induced colitis C57BL/6 mouse model assessed as dispersed CD86-positive cells in colon at 25 to 100 mg/kg, ip administered for 7 days by hematoxylin and eosin staining based microscopic analysis; assay type: functional, organism-based; settings: dose 25-100 mg/kg, time 7.0 day
Outline: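 DSS colitis (3.5% DSS, male C57BL/6 mice, n=5 per group) with 7-day intraperitoneal dosing in saline/castor oil/ethanol/DMSO vehicle. Colons are fixed in formalin, paraffin-embedded and stained with H&E (viewed at 200X). Separately, sections undergo CD86 immunohistochemistry (citrate antigen retrieval, 3% H2O2 block, 1:200 primary and HRP secondary, hematoxylin counterstain) viewed at 400X.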

[15] = test system: RAW264.7; assay: Antiinflammatory activity against mouse RAW264.7 cells assessed as inhibition of LPS-induced MCP-1 mRNA expression at 20 uM in presence of LPS by qRT-PCR analysis; assay type: functional, cell-based; outline: as §1
[16] = test system: RAW264.7; assay: Antiinflammatory activity against mouse RAW264.7 cells assessed as inhibition of LPS-induced COX2 mRNA expression at 20 uM incubated for 8 hrs in presence of LPS by qRT-PCR analysis; assay type: functional, cell-based; outline: as §1
[17] = test system: RAW264.7; assay: Inhibition of PI3K/Akt signaling in mouse RAW264.7 cells assessed as inhibition of LPS-induced NFkappB p-p65 accumulation at 1.25 uM in presence of LPS by western blot analysis; assay type: cell-based; outline: as §2
[18] = test system: RAW264.7; assay: Antiinflammatory activity against mouse RAW264.7 cells assessed as inhibition of LPS-induced COX2 mRNA expression incubated for 8 hrs in presence of LPS by qRT-PCR analysis; assay type: functional, cell-based; settings: dose 0.31-20 µM; outline: as §1
[19] = test system: Mus musculus; assay: Antiinflammatory activity against DSS-induced colitis C57BL/6 mouse model assessed as attenuation of colon length shortening at 25 mg/kg, ip administered for 7 days; assay type: functional, organism-based; settings: time 7.0 day; outline: as §5
[20] = test system: RAW264.7; assay: Antiinflammatory activity against mouse RAW264.7 cells assessed as inhibition of LPS-induced iNOS mRNA expression incubated for 8 hrs in presence of LPS by qRT-PCR analysis; assay type: functional, cell-based; settings: dose 0.31-20 µM; outline: as §1
[21] = test system: RAW264.7; assay: Antiinflammatory activity against mouse RAW264.7 cells assessed as decrease in LPS-induced IL-1beta mRNA expression at 20 uM in presence of LPS by qRT-PCR analysis; assay type: functional, cell-based; outline: as §1

In the case of C[C@]12CC[C@H]3[C@@H](CC=C4C[C@@H](O)CC[C@@]43C)[C@@H]1CC[C@@H]2C(=O)n1ccnc1, the Activity [1] is reported as “Dose-Dependent Effect”, the inhibition [2] is reported as “Dose-Dependent Effect” and the inhibition [3] is reported as “Active”. The Activity [4] was “Active”, the Activity [5] was “Dose-Dependent Effect” and the Activity [6] was “Non-Toxic”. The Activity [7] was “Active”, the IC50 [8] was 6.67 µM and the Activity [9] was “Active”. For the same compound, the Activity [10] was “Active”, the Activity [11] was “Active” and the inhibition at 20 µM [12] was 100%. The Activity [13] was “Active”, the Activity [14] was “Active” and the Activity [15] was “Active”. The Activity [16] was “Active”, the inhibition [17] was “Active” and the Activity [18] was “Dose-Dependent Effect”. The Activity [19] was “Active”, the Activity [20] was “Dose-Dependent Effect” and the Activity [21] was “Active”.
